# S100A4 inh HTS: blocks human S100A4 binding to myosin IIA peptide | P26447 | S100A4/TAMRA-MyoIIA peptide fluorescence polarization | inhibition, % at 10.7 µM | 360,000 compounds, 0.14% hits | AID 652163;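 active = mean inhibition of at least 70% across replicates, with every replicate also reaching that level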
# Target sequence (P26447 whole entry, looked up): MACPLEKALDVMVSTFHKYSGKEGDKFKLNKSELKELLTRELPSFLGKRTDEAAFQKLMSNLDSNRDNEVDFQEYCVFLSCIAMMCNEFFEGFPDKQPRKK
#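 Material: S100A4 monomer protein | Medium: HEPES pH 7.2 with CaCl2, KCl, NaCl, DTT, Triton | Reagent: Labelled myosin peptide probe, 5 nM | Doses: One dose per compound | Times: 5 min incubation before reading | Benchmarks: Neutral control DMSO, positive control TFP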
# ERAP1 HTS inh: blocks human ERAP1 aminopeptidase activity; 340,000 compounds, 0.15% hits; AID 652197; inhibition, % at 10.7 µM; recombinant ERAP1, Leu-AMC fluorescence, 60 min;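 active = mean replicate inhibition of at least 30%, or all replicates individually reaching that 30% level; inactive = mean below 30% and not every replicate reaching it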;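 also: 0% = neutral control wells and 100% = L-leucinethiol positive control wells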
# SIRT5 inh: blocks human SIRT5 desuccinylation of peptide | inhibition, % at 15 µM | AID 652115 | 330,000 compounds, 1.1% hits | Purified SirT5, succinyl-peptide AMC, trypsin-coupled fluorescence; in the data active = inhibition above about 15%
# E-selectin induc: E-selectin induction on HUVECs; HUVEC E-selectin immunofluorescence imaging; normalized: neutral wells 0, TNF-alpha wells 100; activation, % at 7.58 µM; 260,000 compounds, 0.37% hits; AID 686992;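 active = mean E-selectin-positive cell signal at least 10% of the positive control, reached in at least 60% of replicates, without over 20% cell loss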
#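 Material: HUVEC primary endothelial cells; Amount: 3,000 cells per well; Dosing: single concentration; Medium: EGM-2 growth medium on 0.1% gelatin-coated wells; Read-out basis: percent E-selectin-positive cells; Signal: immunofluorescence imaging; Control set: TNF-alpha, DMSO.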
# AF4-AF9 inh: inhibitors of human MLL-AF4/AF9 interaction; P42568; 350,000 compounds, 0.47% hits; AlphaScreen, biotin-AF4 peptide binding to FLAG-AF9; inhibition, % at 10 µM; AID 651704;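 active = every replicate reaching a set inhibition limit, whatever the replicate mean, cut at about 25% in these data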;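 also: 0% = plate neutral control median and 100% = total signal loss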
# Target sequence (P42568 whole entry, looked up): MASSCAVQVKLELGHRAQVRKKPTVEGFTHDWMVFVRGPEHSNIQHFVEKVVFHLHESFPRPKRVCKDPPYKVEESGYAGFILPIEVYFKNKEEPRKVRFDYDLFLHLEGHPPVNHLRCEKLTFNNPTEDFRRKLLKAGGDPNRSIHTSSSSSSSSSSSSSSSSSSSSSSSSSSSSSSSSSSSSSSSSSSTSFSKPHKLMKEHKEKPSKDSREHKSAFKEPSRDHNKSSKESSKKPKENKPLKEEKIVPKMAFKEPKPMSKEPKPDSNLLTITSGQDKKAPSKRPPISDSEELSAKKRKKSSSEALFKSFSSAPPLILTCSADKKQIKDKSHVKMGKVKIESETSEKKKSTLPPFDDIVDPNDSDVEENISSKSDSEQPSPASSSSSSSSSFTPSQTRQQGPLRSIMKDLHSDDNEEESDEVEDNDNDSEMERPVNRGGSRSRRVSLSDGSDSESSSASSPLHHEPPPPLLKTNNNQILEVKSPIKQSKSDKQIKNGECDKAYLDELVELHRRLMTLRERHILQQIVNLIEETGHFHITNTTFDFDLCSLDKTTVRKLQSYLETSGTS
# rRNA inh HTS: inhibits bacterial ribosomal RNA function over humanized ribosomes; 350,000 compounds, 1.6% hits; GFP signal change (wild-type ribosome), % (concentration not given with the values); E. coli WT GFP vs humanized-ribosome RFP mutants, fluorescence, 24 h; stronger effect = lower value; DMSO median 0, no signal -100;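 active = significant combined selectivity score with lowered wild-type GFP, culture density cut under 30%, mutant RFP and density less affected; inactive = any of these conditions unmet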
# An asterisk follows results filed as active; nt = no result given; ! = not active in a repeat. Most compounds without a hit are left out; they make up all but 3.4% or so of the library.
SMILES,S100A4 inh HTS,ERAP1 HTS inh,SIRT5 inh,E-selectin induc,AF4-AF9 inh,rRNA inh HTS
C[C@@H]1CN([C@@H](C)CO)C(=O)Cc2cc(NS(=O)(=O)c3ccc(F)cc3)ccc2O[C@H]1CN(C)Cc1ccc(C(F)(F)F)cc1,-8.7,-0.9,35.9*,-0.2,-1.4,-2.8
CC(C)CC#Cc1ccc2c(c1)O[C@H](CN(C)C(=O)NC1CCCC1)[C@H](C)CN([C@H](C)CO)S2(=O)=O,8.6,1.3,12.9*,0.1,0.3,-5.9
Cc1ccc(-c2cc3onc(-c4ccccc4)c3c(=O)n2C)cc1,-1.4,-1.1,-2.2,-0.1,-2.5,0.1
COc1ccc(Cl)cc1NC(=O)N1CCN(c2ccccc2OC)CC1,4.7,1.3,-0.7,0.1,1.2,-30.5*
Cc1[nH]n(-c2ccccc2)c(=O)c1C(=O)c1ccccc1,-1.8,nt,-1.5,-0.1,-0.3,-28.9
O=C(N[C@H]1CC[C@@H](CC(=O)N2CCc3ccccc3C2)O[C@H]1CO)C1CC1,-0.5,-1.3,2.4,0.0,-5.7,0.4
COc1ccc(-c2cccc(C3CC=CC4C3C(=O)N(Cc3ccccc3)C4c3ccc(C(F)(F)F)cc3)c2)cc1 (centres undefined),1.2,-1.3,18.6*,0.0,1.9,17.0
C[C@H]1CN([C@@H](C)CO)C(=O)c2cc(NS(C)(=O)=O)ccc2O[C@@H]1CN(C)S(C)(=O)=O,-0.8,2.6,-10.8,0.0,-3.9,6.9
COc1cc(/C=C/C(=O)OCC(=O)Nc2sc3c(c2C#N)CCC(C)C3)ccc1OCC#N (centres undefined),6.2,0.9,15.3*,nt,-1.3,7.8
Cc1cc(C(=O)Nc2ccc(Cl)cc2)c(C)n1-c1ccccc1,-6.5,nt,-1.3,-0.1,-1.7,-40.3*
Cc1noc(C)c1NC(=O)N(C)C[C@@H]1OCCCC[C@H](C)Oc2ccc(NS(=O)(=O)c3ccc(F)cc3)cc2C(=O)N([C@H](C)CO)C[C@@H]1C,-0.8,-3.4,1.1,0.0,1.2,-3.3
COc1ccc(CNC(=O)C[C@@H]2CC[C@H](NC(=O)CN(C)C)[C@H](CO)O2)cc1,0.0,0.0,-0.6,0.2,-0.2,-2.5
C[C@H]1CN([C@@H](C)CO)C(=O)c2cc(Br)cnc2O[C@H]1CN(C)C(=O)c1ccccn1,-5.6,-0.1,18.7*!,0.1,-0.6,0.0
Cn1cc(SCC(=O)NC2CCCCC2)c2ccccc21,0.2,-1.8,-0.3,-0.4,-1.4,5.0
O=C1C=CC2(O[C@H](c3ccccc3)[C@@H](c3ccccc3)O2)[C@H](Sc2ccccc2O)C1,-6.4,32.7*,-8.8,-0.3,-1.7,-12.2
Cc1ccccc1-c1ccc2c(c1)O[C@H](CN(C)C(=O)C1CC1)[C@H](C)CN([C@H](C)CO)S2(=O)=O,3.6,2.8,2.7,0.6,-0.7,-6.0
CC(=O)Nc1ccc2c(c1)CC(=O)N(C)C[C@@H](C)[C@@H](CN(C)C)O2,nt,nt,nt,nt,nt,1.4
CO[C@H]1CN(C)C(=O)c2ccc(NS(=O)(=O)c3ccc(C)cc3)cc2OC[C@@H](C)N(C(=O)NC(C)C)C[C@@H]1C,nt,nt,nt,-0.2,nt,-2.9
CO[C@H]1CN(C)C(=O)c2ccc(NC(=O)c3ccccc3F)cc2OC[C@@H](C)N(C(=O)c2ccccc2F)C[C@@H]1C,2.1,-1.1,4.1,1.0,-1.4,-0.8
Cn1cnc(S(=O)(=O)N2CCCC(c3cc(C(=O)Nc4ccc(F)c(Cl)c4)no3)C2)c1 (centres undefined),-12.9,-2.9,nt,0.4,3.4,-25.2*
COc1ccccc1NC(=O)N1CC(=O)N2[C@H](CO)[C@@H](c3ccc(C#CC4CC4)cc3)[C@H]2C1,2.6,nt,22.1*,0.1,nt,-2.7
O=C(O)c1ccc(-c2ccc(/C=N/Nc3ccc([N+](=O)[O-])cc3)o2)cc1,-8.3,21.3,-3.5,nt,-4.6,nt
CCOC(=O)c1nn(-c2ccccc2)cc1O,-6.5,-3.7,27.8*,1.2,-0.5,-6.5
COc1cccc(-c2ccc(CC[C@H]3O[C@H]4CC[C@H](CO)O[C@H]4C[C@@H]3NS(C)(=O)=O)cc2)c1,-19.4,nt,-7.2,nt,nt,nt
O=C(NCCCN1CCOCC1)c1ccc(Cl)cc1[N+](=O)[O-],2.7,-4.2,-7.1,nt,-2.7,13.2
SMILES,S100A4 inh HTS,ERAP1 HTS inh,SIRT5 inh,E-selectin induc,AF4-AF9 inh,rRNA inh HTS
O=C(/C=C/c1ccccc1)Nc1ccc2c(c1)C(=O)NC2=O,-4.8,0.8,-0.3,0.9,50.1*,-11.3
CCCN1C[C@@H](C)[C@H](OC)CN(C)C(=O)c2ccc(NC(=O)c3cccc(F)c3)cc2OC[C@@H]1C,1.1,2.3,6.0,-0.1,45.0*,-3.7
COC(=O)[C@@]1(Cc2ccc(F)cc2)[C@H]2c3cc(C(=O)N(C)C)n(Cc4cc(F)cc5c4OCOC5)c3C[C@H]2CN1C(=O)c1ccccc1,-5.8,nt,-2.8,-2.1,3.6,12.9
CC(C)(C)[S@](=O)N1Cc2cc(C(=O)N[C@H]3CCN(Cc4ccccc4)C3)nc(-c3cccc(-c4ccncc4)c3)c2[C@@H]1CCO,-59.6,0.4,8.5,62.5*,4.8,-2.3
O=C(C[C@H]1CC[C@H]2[C@@H](COC[C@@H](O)CN2C(=O)Nc2cc(Cl)cc(Cl)c2)O1)N1CCOCC1,nt,nt,nt,0.0,nt,-26.6*
C[C@@H]1CN([C@H](C)CO)C(=O)Cc2cc(NS(C)(=O)=O)ccc2O[C@@H]1CN(C)CC1CC1,18.7,0.6,16.5*,-0.2,-2.5,1.3
Cc1cc(C(=O)COC(=O)Cc2n[nH]c(=O)c3ccccc23)c(C)n1-c1ccc2c(c1)OCO2,2.6,-2.1,1.1,-1.8,3.5,-25.2*
O=C(COC(=O)c1cc([N+](=O)[O-])ccc1N1CCOCC1)Nc1ccc(Cl)cc1,-3.0,6.0,2.7,nt,11.0,-33.5*
Cc1c(C)n(CC(O)CNCCO)c2ccccc12 (centres undefined),8.7,-0.9,-0.3,nt,11.9,13.6
CCOC(=O)N1CCN(CC(=O)Nc2c(C(=O)OC)[nH]c3cccc(Cl)c23)CC1,0.3,-3.8,-4.7,nt,-5.3,-15.5*
C[C@H]1CN([C@@H](C)CO)C(=O)CCCn2cc(nn2)CO[C@@H]1CN(C)C(=O)Nc1ccc(N2CCCCC2)cc1,-25.3,10.5,-0.6,0.0,38.3*!,4.2
C[C@H]1CN([C@@H](C)CO)S(=O)(=O)c2ccc(C#Cc3ccccc3)cc2O[C@H]1CN(C)C(=O)C1CC1,0.0,4.1,3.7,0.0,-0.9,-0.3
COc1ccc(S(=O)(=O)Nc2ccc3c(c2)C(=O)N([C@@H](C)CO)C[C@@H](C)[C@@H](CN(C)S(=O)(=O)c2ccc(F)cc2)OCCCC[C@H](C)O3)cc1,-12.0,0.6,16.1*,0.0,-2.9,0.1
